Compound activity deposited in PubChem by several laboratories.
Most compounds without a hit are left out; they make up all but 3.4% or so of the library.
ROMK primary – modulates human ROMK potassium channel activity; P48048; Tet-inducible ROMK, thallium flux fluorescence; actives lie on both sides; B-score at 10 µM; 2% of 130,000 active;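 active means signal ratio slope over the read window, or its plate-corrected B-score, at least 3 SD from the plate mean, either direction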;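 further: B-score of the F/F0 ratio slope over 7 to 12 s after thallium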
Mdm2 ligase inh – blocks human Mdm2 ubiquitin ligase activity; Q00987; cell-based MDM2 ubiquitination luciferase reporter, 2 h; 0 = plate control, 100 = twice control, blank-subtracted; signal enhancement, % at 5 µM; 0.11% of 210,000 active; AID 1230;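 active means signal enhancement of 30% or more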;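 further: luminescence tracks abundance of the self-degrading MDM2-luciferase fusion protein; higher signal means inhibition of MDM2 E3 ligase activity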
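Timing – 2 h compound exposure at 37 °C · Assay system – mammalian cells stably expressing self-ubiquitinating, self-degrading MDM2 E3–luciferase fusion · Amount – 2000 cells seeded into each well · Measure – % luminescence enhancement versus blank-corrected plate control mean · Measured by – SteadyLite luminescence, 15 min reagent step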
p97 inhibitor – inhibitors of human p97 ATPase; recombinant p97 ATPase, Kinase-Glo ATP luminescence, 3 h; inhibition, % at 8 µM; 0.42% of 220,000 active; AID 1481; in the data active means inhibition above about 15%;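 further: 0% = DMSO vehicle and 100% = wells lacking enzyme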
Redox H2O2 prof – compounds producing H2O2 with reducing agent – biochemical, NIH compound library profiling, artefact control for MLSCN library redox annotation, primary screen; activation, % at 10 µM; 0.03% of 200,000 active; DTT-dependent redox cycling H2O2, phenol red/HRP absorbance; 100% = 100 µM peroxide control, 0% = buffer; AID 878;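 active means activation of at least 50% relative to the plate's high and low controls in the primary single-dose screen; inactive means activation below 50%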;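 further: compound incubated with DTT at 0.8 mM final as the reducing agent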
KCC2 mod – modulators of human KCC2 chloride dependent transport | B-score of Tl+ flux slope (higher = more flux/activation; lower = inhibition) at 10 µM | KCC2 cells, thallium flux FluoZin-2 fluorescence | AID 1456 | 2.2% of 190,000 active | Q9H2X9;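 active means thallium flux slope and its plate-corrected score both differing from the plate sample mean at a set confidence after two filtering rounds, in either direction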;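 further: slope of fluorescence scaled to starting intensity during 10 to 20 s after thallium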
Target sequence (Q9H2X9 whole entry, looked up): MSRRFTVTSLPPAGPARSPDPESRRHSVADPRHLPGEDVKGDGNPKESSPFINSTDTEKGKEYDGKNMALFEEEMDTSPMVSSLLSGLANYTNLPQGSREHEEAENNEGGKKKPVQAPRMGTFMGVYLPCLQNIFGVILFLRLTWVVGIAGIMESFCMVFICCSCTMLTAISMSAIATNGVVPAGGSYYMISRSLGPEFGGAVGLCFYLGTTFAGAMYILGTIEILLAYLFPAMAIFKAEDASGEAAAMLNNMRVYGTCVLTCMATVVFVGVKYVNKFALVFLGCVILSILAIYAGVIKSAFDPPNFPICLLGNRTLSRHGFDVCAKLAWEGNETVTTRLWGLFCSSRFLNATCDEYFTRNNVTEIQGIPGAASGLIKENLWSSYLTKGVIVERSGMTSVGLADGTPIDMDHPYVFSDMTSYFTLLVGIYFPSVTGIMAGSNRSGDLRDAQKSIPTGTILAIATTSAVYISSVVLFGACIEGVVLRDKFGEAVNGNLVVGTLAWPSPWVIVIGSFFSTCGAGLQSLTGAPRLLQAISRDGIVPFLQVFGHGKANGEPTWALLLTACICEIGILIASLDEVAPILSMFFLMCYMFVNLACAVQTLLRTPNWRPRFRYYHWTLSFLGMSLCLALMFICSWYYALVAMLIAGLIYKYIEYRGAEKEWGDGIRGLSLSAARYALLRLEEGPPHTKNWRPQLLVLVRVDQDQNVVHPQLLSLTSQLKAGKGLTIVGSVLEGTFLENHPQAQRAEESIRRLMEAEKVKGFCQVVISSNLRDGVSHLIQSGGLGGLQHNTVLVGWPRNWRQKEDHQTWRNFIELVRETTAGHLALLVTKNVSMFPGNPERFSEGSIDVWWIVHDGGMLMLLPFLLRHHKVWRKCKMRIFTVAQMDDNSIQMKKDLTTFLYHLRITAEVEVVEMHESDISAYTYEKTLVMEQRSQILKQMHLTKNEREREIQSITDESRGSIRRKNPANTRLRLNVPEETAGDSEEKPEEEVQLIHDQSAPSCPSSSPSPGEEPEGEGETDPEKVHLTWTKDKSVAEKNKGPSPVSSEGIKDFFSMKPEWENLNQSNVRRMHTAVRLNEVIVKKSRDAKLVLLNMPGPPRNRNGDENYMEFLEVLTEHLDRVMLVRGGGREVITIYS
PKD1 kinase inh – blocks activity of human protein kinase D1 | Q15139 | PKD1 kinase fluorescence polarization assay | inhibition, % (no concentration beside the values) | 0.056% of 200,000 active; in the data active means inhibition above about 50%
ROMK hit retest – human ROMK channel modulation, retest confirmation; ROMK thallium flux, fluorescence ratio; hits give low values; 54% of 3,000 active; normalized thallium flux (F/F0 slope) at 10 µM; shares compounds with ROMK primary;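 active means Flux at 10 µM at least 3 SD below or above vehicle control mean in one or both replicates; inconclusive means no clear call, values can overlap the other calls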
Active calls of the source: *; i = inactive; u = inconclusive; x = not tested or not shown.

SMILES	ROMK primary	Mdm2 ligase inh	p97 inhibitor	Redox H2O2 prof	KCC2 mod	PKD1 kinase inh	ROMK hit retest
CC(=O)Nc1nc2cc3c(cc2s1)OCO3	x	-70	-11	-1	x	-3	x
COc1ccccc1C1(CCNC(C)c2cccs2)CCOC(C(C)C)C1 (stereo not given)	x	-2	-5	x	-1.2	x	0.041*
O=c1nc(Nc2ccccc2)oc2ccccc12	0.38	-7	-1	x	0.22	x	x
CCc1nnc(NC(=O)c2ccc(Cl)c(S(=O)(=O)N3CCc4ccccc4C3)c2)s1	0.86	-4	-1	0	0.83	-3	x
COC(=O)[C@@]1(Cc2ccccc2)[C@@H]2C(=CC(=O)[C@H]2CC(=O)C(=O)N(C)C)CN1C(=O)c1ccccc1	-4.6*	x	7	1	1	-3	0.049*
CCOC(=O)c1c(C)n(C)c2ccc(OCC(O)Cn3nc(C)cc3C)cc12 (stereo not given)	x	x	4	2	-0.0056	-8	0.067*
Clc1ccc(CSc2nnc(-c3cccnc3)n2Cc2ccco2)c(Cl)c1	-2.4*	-1	-6	-3	x	11	u
Cc1nc2nc(C)c(CCC(=O)Nc3ccc4c(c3)OCO4)c(C)n2n1	0.0093	5	4	2	0.45	-5	x
Cn1c(C(=O)NCCN2CCc3ccccc3C2)cc2c(=O)n(C)c3ccccc3c21	x	-5	3	-1	-1.2	-13	u
CC1CN(C2=Nc3cccc4cccc2c34)CC(C)O1 (stereo not given)	-1.8*	7	2	1	-1.6	2	0.063*
CC(C)OC(=O)C[N+](C)(C)CCN1C(=O)C2C(c3ccccc3)C=CC(c3ccccc3)C2C1=O (stereo not given)	-3.3*	11	8	-2	-1.1	-9	u
COc1ccc(C2C(C#N)=C(N)Oc3c2ccc2cccnc32)cc1OC (stereo not given)	6.7*	-10	4	0	-0.21	-1	0.077
COc1ccc(N/N=C(\C#N)C(=N)SCc2ccccc2)cc1	x	-27	6	-1	-0.025	-1	0.053*
CNCCCC1c2ccccc2C=Cc2ccccc21	x	x	-1	0	0.13	4	x
Cc1oc(-c2cc(F)ccc2F)nc1CN(C)Cc1ccc2nccnc2c1	x	-2	-1	0	0.7	-1	x
c1cc2c(cn1)cnc1cscc12	2.6*	-7	8	0	-0.24	-1	0.092
N#C/C(=C\c1ccncc1)c1nc2ccccc2[nH]1	-5.2*	-19	5	-1	-0.5	-5	0.051*
COCCNC(=O)C(c1ccc(O)cc1)N(Cc1ccco1)C(=O)CCC(=O)Nc1nccs1 (stereo not given)	x	-19	3	2	-0.018	-3	x
Cc1csc(SCC(=O)Nc2ccccn2)n1	x	-6	-2	1	-0.51	-2	x
CCOC(=O)N/N=C/c1c(F)c(F)c(F)c(F)c1F	1.5*	-2	7	x	0.025	-11	0.088
Cc1ccc(NC(=O)COc2ccccc2CNC(C)(C)CC(C)(C)C)cc1	-3.6*	-20	4	0	0.61	8	0.05*
c1ccc(CC2CCN(C3=Nc4cccc5cccc3c45)CC2)cc1	-4.4*	-11	-2	0	-0.92	-6	0.062*
Nc1nn(-c2ccccc2)c(N)c1N=Nc1cccc(F)c1	3.4*	-11	5	x	-1.1	x	0.086
CC(C)(C)C(=O)/C=C(\N)c1ccncc1	x	-8	3	2	-0.021	-4	x
CCn1c(SCC(=O)Nc2cccc(NC(=O)c3cccs3)c2)nnc1-c1ccncc1	1.9	-17	1	0	x	-1	x
SMILES	ROMK primary	Mdm2 ligase inh	p97 inhibitor	Redox H2O2 prof	KCC2 mod	PKD1 kinase inh	ROMK hit retest
Cc1ccc(CNc2nc(Cl)c(C#N)s2)cc1	1.1*	-4	4	-2	0.64	-4	0.081
Cc1ccc(Cn2c(SCCN3CCCCC3)nc3c2c(=O)n(C)c(=O)n3C)cc1	0.14	-4	9	-1	x	-7	x
Cn1c(/C=N/Nc2nc3ccccc3[nH]2)nc2ccccc21	0.44	-33	-3	-2	-2	-1	x
O=[N+]([O-])c1ccc(Sc2n[nH]c(-c3ccc(Cl)cc3Cl)n2)nc1	x	-10	-4	2	x	4	0.06*
CCn1c(C)cs/c1=N\C(=S)Nc1ccccc1C	3.2*	-10	1	-1	0.0085	-8	0.07
CCCOc1ccc(C(=O)NNC(=S)NC(=O)c2cc(-c3ccc(Cl)cc3)nc3ccccc23)cc1	1.1	2	3	-4	1.2	3	x
COc1ccc(CNCC(O)COc2ccc(C)cc2[N+](=O)[O-])cc1 (stereo not given)	-2.6*	-9	-4	x	-0.024	x	0.063*
CCn1c(CNc2cccc(Cl)c2)nnc1SCC(=O)OC1CCCCC1	x	13	-4	0	-2.1	-6	0.062*
O=C1C2C(c3cccc(/C=C/c4ccccc4)c3)CC=CC2C(c2ccc(C(F)(F)F)cc2)N1Cc1ccccc1 (stereo not given)	x	4	x	x	0.046	x	0.087
COc1ccc(/C=N/NC(=O)c2cccnc2)cc1COc1ccc(NC(C)=O)cc1	3.9*	-14	-2	x	-0.53	x	u
CC(=O)N1CCc2ccc(S(=O)(=O)N3CCc4ccccc43)cc21	-0.86	-23	0	-1	-2.3	-11	x
CC1(c2nnc(-c3ccc(F)cc3)o2)CC(c2c(Cl)cccc2Cl)=NO1 (stereo not given)	x	27	x	x	0.23	x	x
Cc1cc(Cl)ccc1NC(=S)NCc1ccc(Cl)cc1	x	-7	3	2	0.71	-2	x
CN1C(=S)N(c2cccnc2)C(=O)/C1=C\c1ccc(N(C)C)cc1	-5.5*	-14	3	0	-3.2	3	0.041*
Cc1ccc(OC(=S)Nc2ccc(O)cc2)cc1	-5.1*	-21	6	2	0.29	6	0.043*
C#CCOCCOCCOCCNc1nc(N2CCN(C(=O)[C@H](CCC(=O)O)n3cc(C(N)CC(C)C)nn3)CC2)nc(N2CCN(C(=O)[C@H](Cc3cc4ccccc4[nH]3)n3cc(C(N)CC(C)C)nn3)CC2)n1 (stereo not given in full)	x	x	1	-1	-0.27	0	x
O=C(Cn1c(SCC(=O)N2CCc3ccccc32)nc2ccccc21)NC1CCCC1	0.55	1	-1	0	0.94	4	x
CSc1sc(C(=O)OC(C)C)c2c1C(=O)CC(C)(C)C2	x	-14	3	x	-1.6	x	x
